# S1P3 ag = S1P3 (human) receptor agonism. Q99500. S1P3 NFAT-BLA reporter cells, FRET ratio; relative to 1 µM S1P, basal subtracted. activation, % at 4.5 µM. 60,000 tested, 0.1% active. AID 373;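 active = activation above the screen-wide mean plus 3 SD, cut at about 4.5% in these data, passing the limit was not always enough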
#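 Benchmarks: high control 1 µM S1P / System: stable CHO line with human S1P3, Gα16, NFAT-BLA reporter / Dosing: single compound concentration, 4.5 µM final / Timing: 4 h compound at 37 °C, 2 h substrate at RT / Measured by: FRET β-lactamase substrate fluorescence, excitation 405 nm, 460/535 nm emission ratio, background-subtracted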
# M1 antag = M1 muscarinic receptor (rat) antagonism; P08482; CHO-M1 cells, Fluo-4 calcium, ACh EC80 antagonist mode; hits give low values; B-score at 10 µM; 64,000 tested, 3.4% active; AID 628;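 active = calcium fluorescence response, raw or row-and-column corrected B-score, differing from the plate sample mean either way at a set confidence level, mostly lower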
# Target sequence (P08482 whole entry, looked up): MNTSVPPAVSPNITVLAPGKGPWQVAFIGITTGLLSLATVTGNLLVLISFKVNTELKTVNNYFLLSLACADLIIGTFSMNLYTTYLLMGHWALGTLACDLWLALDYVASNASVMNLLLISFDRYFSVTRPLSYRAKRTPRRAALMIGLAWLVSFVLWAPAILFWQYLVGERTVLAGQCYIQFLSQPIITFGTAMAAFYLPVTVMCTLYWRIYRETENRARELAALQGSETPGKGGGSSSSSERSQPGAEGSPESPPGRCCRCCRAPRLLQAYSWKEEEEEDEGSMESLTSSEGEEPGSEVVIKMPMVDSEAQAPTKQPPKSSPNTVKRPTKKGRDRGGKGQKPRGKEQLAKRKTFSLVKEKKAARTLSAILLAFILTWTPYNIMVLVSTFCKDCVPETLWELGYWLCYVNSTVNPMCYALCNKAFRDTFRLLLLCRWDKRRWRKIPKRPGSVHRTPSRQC
# S1P1 ag-PAM = agonists and agonism potentiators of human S1P1 receptor. P21453. AID 449. 56,000 tested, 0.57% active. activation, % at 9.5 µM. S1P1 CRE-bla cells, forskolin, beta-lactamase FRET, potentiator mode; S1P1 agonist co-added at EC20, 2 nM; 100% = saturating reference agonist, 0% = basal;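 active = activation above a cutoff set at the mean activation of all tested compounds plus 3 SD, cut at about 54% in these data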;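 also: forskolin at 4 µM as EC80 and the EC20 agonist is SEW2871; 100% = SEW2871 at its EC100 plus forskolin at EC80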
# RORA act = activators of human nuclear receptor RORA. activation, % at 10 µM. 65,000 tested, 1.5% active. P35398. CHO-K1 Gal4-RORA LBD luciferase reporter, luminescence; percent increase over mock-subtracted basal signal;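 active = activation above the mean of all tested compounds plus 3 SD, cut at about 49% in these data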;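 also: 0% = DMSO-treated RORA cells and 100% = added signal equal to DMSO minus mock-transfected cells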
# SF1 activator = activators of human nuclear receptor SF-1; CHO-K1 Gal4-SF-1 LBD luciferase reporter; % increase over DMSO SF-1-specific signal; activation, % at 10 µM; 65,000 tested, 1.9% active; AID 522;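 active = activation above the mean activation of all tested compounds plus 3 SD, cut at about 50% in these data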
#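 Assay system – CHO-K1 cells with Gal4–hSF-1 LBD chimera plus Gal4-driven luciferase · Quantity – 4,000 cells per well · Times – compound added 1 h post-seeding, 20 h exposure at 37 °C, 5% CO2 · Measured by – luciferase light emission · Benchmarks – DMSO and mock-transfected background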
# M1 ag = M1 muscarinic receptor agonism. 64,000 tested, 3% active. CHO-M1 cells, Fluo-4 calcium fluorescence, agonist mode; hits give high values. B-score at 10 µM;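 active = fluorescence rise, raw or as B-score row- and column-corrected plate score, outside the 99.7% band of its plate's samples, either direction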
# M1 agonist conf = rat M1 muscarinic agonism, confirmation. shares compounds with M1 ag. CHO-M1 cells, Fluo-4 calcium fluorescence, agonist mode; actives lie on both sides. 1,700 tested, 19% active. fluorescence change (max-min) at 10 µM. AID 1488;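 active = fluorescence change differs from the solvent-only DMSO control mean at a set confidence level in both duplicate runs; inconclusive = differs from solvent-only control mean in just one of two runs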;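 also: an EC20 dose of acetylcholine follows compound addition during the same imaging run; raw fluorescence intensity difference in instrument units with no normalization to controls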
# M4 agonist ctr = counter-screen for M1 agonists: activity at rat M4 receptor | 1,700 tested, 9% active | fluorescence change (max-min) at 10 µM | AID 1741 | CHO M4/Gqi5 cells, Fluo-4 calcium fluorescence, agonist mode; actives lie on both sides | shares compounds with M1 ag;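 active = fluorescence change differing from the plate's solvent-only control wells at 99.7% confidence in both duplicates, whether higher or lower; inconclusive = differs from solvent controls in only one of two duplicates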
# Active calls of the source: *; ? = inconclusive; . = not tested or not shown. Most compounds without a hit are left out; they make up all but 8.8% or so of the library.
SMILES,S1P3 ag,M1 antag,S1P1 ag-PAM,RORA act,SF1 activator,M1 ag,M1 agonist conf,M4 agonist ctr
C=CCn1c2ccccc2c2nnc(SCN3C(=O)c4ccccc4C3=O)nc21,.,-2.5,.,.,.,2.3,.,.
O=C(NCCc1ccccc1)C1CCCN(C(=O)NC2CCCCC2)C1 (stereo not given),0,-0.24,6,-20,-6,0.44,.,.
Nc1nc(NC(=O)c2ccco2)nn1-c1ccccc1,0,0.085,-20,1,29,0.18,.,.
Cc1cc2oc(=O)cc(CN3CCCCC3)c2cc1C(C)C,2,-0.058,20,-2,-10,11*,?,-22
COC(=O)c1cccc(S(=O)(=O)N2CCC(C)CC2)c1,0,0.26,.,-1,-8,-0.71,.,.
COc1ccc(-n2nnc3c(SCc4ccccc4)ncnc32)cc1,-2,-0.36,27,10,11,2.8*,-0.65,-22
COc1ccc(CNc2nc3c(c(=O)n(Cc4ccc(Br)cc4)c(=O)n3C)n2C)cc1,0,-0.25,0,18,11,3.4*,-6.3,-8.3
N=C1C(c2nc3ccccc3s2)=C(O)CN1CCCO,-1,-0.069,11,23,23,0.2,.,.
O=C(Cn1cc(C(=O)c2cccs2)c2ccccc21)NCc1ccc2c(c1)OCO2,-1,0.036,20,14,-1,1.3,.,.
CCCCN=CC1=C(O)C(C(=O)OC)C(C)(C)CC1=O (stereo not given),-1,-1.6,.,-1,-18,1.4,.,.
Cn1c(=O)cc(OCC(=O)N2CCC(N3CCCCC3)CC2)c2ccccc21,0,-0.29,-16,-4,16,0.3,.,.
CC(=O)Nc1nc2n(n1)C(c1ccc(F)cc1)C=C(c1ccccc1)N2 (stereo not given),0,-0.31,30,7,-4,7.6*,119*,93*
O=C1c2ccccc2C(=O)N1CCn1c(=O)oc2ccccc21,-1,0.3,11,18,24,0.038,.,.
COc1ccc(NC(=O)c2oc3ccc(S(=O)(=O)N4CCC5(CC4)OCCO5)cc3c2C)cc1,-1,-2.2,21,29,12,13*,?,-27
CC(C)C(c1nnnn1C1CCCC1)N(C)C1CCCCC1 (stereo not given),0,-0.09,-11,7,-16,9.7*,-3.3,-17
CC1(C)Cc2c(c(-c3ccco3)[nH]c(=O)c2C#N)CS1,-4,0.031,-8,-13,-6,24*,4.6,-35
COC(=O)CCN1CCC(C(N)=O)CC1,0,-0.37,-8,21,-1,-0.73,.,.
CCOC(=O)C1CCCN(C(=O)c2cc(Nc3ccc(OC)c(OC)c3)nc3ccccc23)C1 (stereo not given),-1,-0.82,-17,28,26,8.3*,-19,?
CCn1c(C(=O)N2CCC(C(=O)N3CCN(c4ccccn4)CC3)CC2)cc2sccc21,-1,-0.7,18,4,-13,2.5*,-19,?
CN(C)c1ccc(N/C=C/C(=O)c2ccccc2)cc1,-2,-0.065,.,-29,-66,2.5*,?,-8.6
CC1CCCN(C(=O)c2cc(F)c(F)cc2Cl)C1 (stereo not given),0,-0.018,-10,-26,7,-0.11,.,.
O=C(CCCc1nc(-c2ccc(Cl)cc2)no1)N1CCOCC1,-1,-0.65,5,3,5,-2.5*,?,-90*
COc1ccc(OC)c(CCNC(=O)Cn2sc3nc(C)cc(C)c3c2=O)c1,0,-0.49,-28,-4,-24,8*,?,-28
O=c1n(Cc2ccc(Cl)cc2)c2sc3c(c2c2ncnn12)CCCC3,1,0.23,-12,30,8,-0.21,.,.
CSc1ccc(S(=O)(=O)Nc2c(C)cccc2C)cc1,-1,-0.19,9,-10,-5,0.034,.,.
SMILES,S1P3 ag,M1 antag,S1P1 ag-PAM,RORA act,SF1 activator,M1 ag,M1 agonist conf,M4 agonist ctr
Clc1ccc(COn2nnc3ccccc32)c(Cl)c1,0,0.42,18,38,36,0.93,.,.
CC(=N/O)/C(=N\O)c1ccc(C)o1,-1,0.45,-33,-6,-15,-0.65,.,.
O=C1CSC(c2nn(-c3ccccc3)cc2-c2cc3ccccc3oc2=O)N1Cc1ccco1 (stereo not given),.,-0.25,.,-12,17,3.2*,11,-38
COc1ccc(OC)c(N(CC(=O)Nc2ccc3c(c2)OCO3)S(=O)(=O)c2ccccc2)c1,.,0.5,.,7,0,2.8*,?,?
CC(C)c1nnc(NC(=O)CCC(=O)N2CCN(C3CCCCC3)CC2)s1,0,-0.027,-8,-9,-7,3.1*,?,-8.6
COc1ccc(CCNc2oc(Cc3ccccc3)nc2C#N)cc1OC,0,-0.39,2,1,26,6.5*,-31*,?
O=C(NCCN1C(=O)C2C3C=CC(C3)C2C1=O)Nc1cccnc1 (stereo not given),-2,-0.36,1,-17,-16,0.68,.,.
Cc1sc(NC(=O)CSc2nnc(COc3ccccc3)n2C)c(C#N)c1C,0,-0.17,7,-2,-4,2.4*,?,-51
CCOC(=O)NC(O)C(=O)c1cccs1 (stereo not given),-3,-0.00048,-1,-16,13,-0.75,.,.
CC1=C(C(=O)OCC2CCCO2)C(c2ccncc2)C2=C(CC(C)(C)CC2=O)N1 (stereo not given),0,-0.63,.,-9,13,0.054,.,.
COc1cccc(N2CCN(c3ncnc4c3[nH]c3ccccc34)CC2C)c1 (stereo not given),-4,-3.4*,127,-95,-85,11*,?,-52
O=C(c1cccc2c1C(=O)N(Cc1cccnc1)C2)N1CCN(c2ccccc2)CC1,1,0.11,8,-14,6,-0.044,.,.
CCOC(=O)Cn1c(C)nc2c(C(=O)OCC)sc(C)c2c1=O,-2,0.05,13,-11,12,-1.2,.,.
O=C(COCc1nc2ccccc2c(=O)[nH]1)NC1CCCC1,-1,0.037,-10,11,0,-1.6,.,.
CN(Cc1nc(-c2ccncc2)no1)S(=O)(=O)c1ccccc1,0,0.18,-5,-4,0,-1.6,.,.

# Bioassay records deposited in PubChem by several laboratories.
